Assay [1] concerns Rattus norvegicus. Kind of assay: Percent change in high density lipoproteins cholesterol concentration in serum from hypercholesterolemic rats at dose 50 mg/kg (po). The class given is functional. The procedure, abridged: (§1)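 Rats were fed 1.5% cholesterol/0.5% cholic acid diet for 7 days, with compounds given by gavage over the last 4 days as a 0.5% Methocel suspension (0.5 mL/100 g). Rats were fasted overnight, killed on day 8 and bled under light CO₂ anesthesia. HDL was isolated by heparin-MnCl₂ precipitation (8000 rpm, 15 min, 4 °C). Total and HDL cholesterol were measured enzymatically-colorimetrically; % change vs control.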

In assay [2] the test system is Rattus norvegicus. In words: Percent increase in liver weight in rats when administered perorally. It is filed as functional.
The test system of assay [3] is Rattus norvegicus. Kind of assay: Percent change in total cholesterol concentration in serum from hypercholesterolemic rats at dose 50 mg/kg (po). It is filed as functional.
In assay [4] the test system is Rattus norvegicus. In words: Percent change in total cholesterol concentration in serum from hypercholesterolemic rats at dose 35 mg/kg (po). The class given is functional.
For assay [5], the system named is Rattus norvegicus. Kind of assay: Percent change in high density lipoproteins cholesterol concentration in serum from hypercholesterolemic rats at dose 35 mg/kg (po). The class given is functional. The procedure, abridged: as §1
In assay [6] the test system is Rattus norvegicus. Kind of assay: Percent change in total cholesterol concentration in serum from hypercholesterolemic rats at dose 45 mg/kg (po). It is filed as functional.
Assay [7] relates to Rattus norvegicus. Kind of assay: Percent change in high density lipoproteins cholesterol concentration in serum from hypercholesterolemic rats at dose 45 mg/kg (po). The class given is functional. In a few lines:
as §1

Assay [8] relates to Rattus norvegicus. In words: Percent change in high density lipoproteins cholesterol concentration in serum from hypercholesterolemic rats at dose 23 mg/kg (po). The class given is functional. In a few lines: as §1
Assay [9] deals with Rattus norvegicus. Kind of assay: Percent change in total cholesterol concentration in serum from hypercholesterolemic rats at dose 23 mg/kg (po). It is filed as functional. The procedure, abridged:
as §1

The species named for assay [10] is Rattus norvegicus. Kind of assay: Compound was tested in vitro for inhibition of Cholesterol biosynthesis in rat liver slices, % inhibition of [14C]acetate incorporation in neutral lipids at 2 e10-4 concentration. It is filed as functional. The procedure, abridged:
(§2)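 Liver slices (250 mg) from fed male rats were incubated in Krebs-Ringer bicarbonate, pH 7.4, with 4 mM [2-¹⁴C]acetate under 95% O₂-5% CO₂. Compounds were tested at a final 2 × 10⁻⁴ M, or 5 × 10⁻⁵ M for one compound. ¹⁴C incorporation into cholesterol and into petroleum-ether-soluble nonsaponifiable neutral lipids gave % inhibition; mean of four determinations.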

Assay [11] is filed under the species Rattus norvegicus. In words: Compound was tested in vitro for inhibition of Cholesterol biosynthesis in rat liver slices, % inhibition of [14C]-acetate incorporation in cholesterol at 2 e10-4 concentration. The class given is functional. The procedure, abridged:
as §2

The subject of assay [12] is Rattus norvegicus. In words: Percent increase in liver weight in rats when a 50 mg/Kg dose was administered. It is filed as functional.
Assay [13] concerns Rattus norvegicus. Kind of assay: Percent change in triglyceride concentration in serum from normocholesterolemic rats at dose 50 mg/kg (po).
The subject of assay [14] is Rattus norvegicus. In words: Percent change in low density lipoproteins cholesterol concentration in serum from normocholesterolemic rats at dose 50 mg/kg (po).
A short description of assay [15]: Percent change in high density lipoprotein cholesterol.

Values joined by “and” are separate entries in the source; they are usually repeats but may differ in a detail not shown here. Identical values can stand only once.

With `O=C1c2ccccc2CCC1n1cccn1` (centres undefined), the Change with Rattus norvegicus [1] is given as -3%; with Rattus norvegicus [2] it was 9%; in the assay on Rattus norvegicus [3], 52%.
For `O=C1c2ccccc2CCC1n1ccnc1` (centres undefined), in that order: 94%, 13% and -34%.
With `CC1Oc2c(Br)cc(C(=O)O)cc2C(=O)C1n1ccnc1` (centres undefined), the Change in the assay on Rattus norvegicus [1] is -11%; in the assay with Rattus norvegicus [2], 4%; in the assay on Rattus norvegicus [3] it was -23%.
The matching figures for `Clc1ccc2c(c1)C=C(n1ccnc1)CO2`: 25%, 2% and -10%.
For `COc1ccc2c(c1)OC(C)C(n1ccnc1)C2=O` (centres undefined), in that order: 5%, 2% and 11%.
`OC1c2cc(Cl)ccc2OCC1n1ccnc1` (trans isomer): the Change in the assay on Rattus norvegicus [1] (50 mg/kg) is 83%; with Rattus norvegicus [2], 20%; in the assay on Rattus norvegicus [3] (50 mg/kg), -14%.
Regarding `CCCc1cc2c(cc1OC)OC(C)C(n1ccnc1)C2=O` (centres undefined), the Change in the assay with Rattus norvegicus [2] is on record as 24%; with Rattus norvegicus [4], -57%; in the assay with Rattus norvegicus [5] it was 152%.
As for `CCCC1Oc2ccccc2C(=O)C1n1ccnc1` (centres undefined), the Change was 20% with Rattus norvegicus [2], -4% with Rattus norvegicus [6] and 53% with Rattus norvegicus [7].
As to `O=C1c2cc(-c3ccccc3)ccc2CCC1n1ccnc1` (centres undefined), the Change turned out to be 2% in the assay on Rattus norvegicus [2], 8% in the assay with Rattus norvegicus [8] and 4% in the assay with Rattus norvegicus [9].
Take `COc1ccc2c(c1)C(=O)C(n1ccnc1)CO2` (centres undefined): the Change with Rattus norvegicus [1] is 88%; in the assay with Rattus norvegicus [2], 20%; with Rattus norvegicus [3], -21%.
As for `CC(C)(C)c1cc2c(cc1O)OCC(n1ccnc1)C2=O` (centres undefined), the values for the Change in the assay on Rattus norvegicus [1], in the assay on Rattus norvegicus [2] and in the assay on Rattus norvegicus [3] were 97%, 11% and -55%, respectively.
For `O=C1c2cc(Br)ccc2OCC1n1ccnc1` (centres undefined), in that order: 144%, 23% and -50%.
`Cc1ccc2c(c1)C(=O)C(n1ccnc1)CO2` (centres undefined): the Change in the assay on Rattus norvegicus [1] was found to be 32%; in the assay on Rattus norvegicus [3], 7%.
Consider `O=C1c2ccc(-c3ccccc3)cc2OCC1n1ccnc1` (centres undefined), for which the Change with Rattus norvegicus [1] is listed as 118%; in the assay on Rattus norvegicus [2] it was 22%; in the assay on Rattus norvegicus [3], -48%.
Turning to `COc1ccc2c(c1)OCC(n1ccnc1)C2=O` (centres undefined), the Change in the assay on Rattus norvegicus [1] is -1%; in the assay on Rattus norvegicus [2], 3%; in the assay with Rattus norvegicus [3] it was 11%.
For `Cc1nccn1C1COc2ccc(Cl)cc2C1=O` (centres undefined), the Change is reported as 23% in the assay on Rattus norvegicus [1], 14% with Rattus norvegicus [2] and 39% in the assay on Rattus norvegicus [3].
With `O=C1c2ccc(O)cc2CCC1n1ccnc1` (centres undefined), the Change in the assay on Rattus norvegicus [1] is 12%; in the assay with Rattus norvegicus [2], -3%; in the assay on Rattus norvegicus [3], 30%.
As to `CC(C)(C)c1cc(Br)c2c(c1)C(=O)C(n1ccnc1)CO2` (centres undefined), the figures for the Change in the assay on Rattus norvegicus [1], with Rattus norvegicus [2] and in the assay with Rattus norvegicus [3] were 57%, 15% and -12%, respectively.
In the case of `Nc1ccc2c(c1)C(=O)C(n1ccnc1)CC2` (centres undefined), the Change in the assay on Rattus norvegicus [2] was 3%; with Rattus norvegicus [4], -24%; with Rattus norvegicus [5], 31%. The values for the Inhibition in the assay filed under Rattus norvegicus [10] and in the assay listed under Rattus norvegicus [11] were 0% and 74%, respectively.
`CC1Oc2ccccc2C(=O)C1n1ccnc1` (centres undefined): the Change in the assay on Rattus norvegicus [1] is reported as 115%; with Rattus norvegicus [2], 15%; in the assay on Rattus norvegicus [3], -67%.
For `COc1ccc2c(c1)C(O)C(n1ccnc1)CC2` (centres undefined), in that order: 88%, 21% and -24%.
The matching figures for `O=C1c2cc(Cl)ccc2OCC1n1cccn1` (centres undefined): 13%, 6% and 35%.
The matching figures for `COc1cc(Br)c2c(c1)C(=O)C(n1ccnc1)CO2` (centres undefined): 64%, 6% and 14%.
Take `Cc1cc(Br)c2c(c1)C(=O)C(n1ccnc1)CO2` (centres undefined): the Change with Rattus norvegicus [1] is 21%; in the assay on Rattus norvegicus [2] it was 7%; in the assay on Rattus norvegicus [6], -15%.
Regarding `COC1c2cc(Cl)ccc2OCC1n1ccnc1` (racemic), the Change with Rattus norvegicus [1] is -7%; in the assay on Rattus norvegicus [2], 15%; in the assay with Rattus norvegicus [3], 8%.
The matching figures for `O=C1c2ccccc2OC(c2ccccc2)C1n1ccnc1` (centres undefined): -3%, 5% and 27%.
With `O=C(O)c1ccc2c(c1)C(=O)C(n1ccnc1)CC2` (centres undefined), the Change in the assay on Rattus norvegicus [2] is -3%; in the assay on Rattus norvegicus [6], -5%; with Rattus norvegicus [7], -9%.
Take `O=C1c2cc(Br)cc(Br)c2OCC1n1ccnc1` (centres undefined): the Change in the assay with Rattus norvegicus [1] is 171%; in the assay on Rattus norvegicus [2] it was 29%; in the assay with Rattus norvegicus [3] it was -68%.
The matching figures for `O=C1c2ccccc2OCC1n1ccnc1` (centres undefined): 4%, 16% and 34%.
Turning to `O=C1c2cc(O)cc(Br)c2OCC1n1ccnc1` (centres undefined), the Change in the assay on Rattus norvegicus [1] was 1%; in the assay with Rattus norvegicus [2], -1%; in the assay with Rattus norvegicus [3], 2%.
Turning to `OC1c2cc(Cl)ccc2OCC1n1ccnc1` (stereo in doubt; 40), the Change in the assay on Rattus norvegicus [12] was 24%; in the assay on Rattus norvegicus [13], -36%; in the assay on Rattus norvegicus [2] it was 24%; with Rattus norvegicus [3] (50 mg/kg), -42% and -19%; with Rattus norvegicus [14], -50%. The “Percent change in HDL cholesterol” value in assay [15] amounted to 123. For the same compound, the Inhibition in the assay filed under Rattus norvegicus [10] and in the assay filed under Rattus norvegicus [11] was 0% in each case.
As for `O=C1c2cc([N+](=O)[O-])ccc2CCC1n1ccnc1` (centres undefined), the Change with Rattus norvegicus [1] is given as 23%; in the assay on Rattus norvegicus [2], 5%; with Rattus norvegicus [3] it was -16%.
As for `COc1ccc2c(c1)C(=O)C(n1ccnc1)CC2` (centres undefined), the Change was 52% with Rattus norvegicus [1], 10% with Rattus norvegicus [2] and -40% in the assay with Rattus norvegicus [3].
For `CC1Oc2cc(O)c(C(C)(C)C)cc2C(=O)C1n1ccnc1` (centres undefined), in that order: 32%, 9% and -7%.
Take `CC1Oc2cc(O)ccc2C(=O)C1n1ccnc1` (centres undefined): the Change was 2% in the assay on Rattus norvegicus [1], 3% in the assay on Rattus norvegicus [2] and -22% in the assay on Rattus norvegicus [3].
For `O=C1c2ccsc2CCC1n1ccnc1` (centres undefined), the Change in the assay on Rattus norvegicus [1] amounted to 2%; with Rattus norvegicus [3], 17%.
`O=C1c2cc(O)ccc2OCC1n1ccnc1` (centres undefined): the Change is listed as -4% in the assay with Rattus norvegicus [1], 3% with Rattus norvegicus [2] and 9% in the assay with Rattus norvegicus [3].
`CC1Cc2ccccc2C(=O)C1n1ccnc1` (centres undefined): the Change in the assay on Rattus norvegicus [1] was 102%; with Rattus norvegicus [2], 26%; in the assay on Rattus norvegicus [3] it was -54%.
The matching figures for `O=C1c2ccccc2OC(c2cccnc2)C1n1ccnc1` (centres undefined): 12%, 4% and -4%.
For `CCCCCCCCOC1c2cc(Cl)ccc2OCC1n1ccnc1` (centres undefined), the Change in the assay with Rattus norvegicus [1] is on record as 18%; in the assay on Rattus norvegicus [3], 42%.

In general, Inhibition refers to the relative decrease from the control value, in per cent. Lower therefore signals a weak effect.

These data come from ChEMBL document CHEMBL1123418, “N-imidazolylchroman-4-ones, N-imidazolyl-1-tetralones, and their alcohols as hypolipemic agents raising high-density lipoproteins” (1986).
